According to ChEMBL document CHEMBL1152173, “Synthesis and in vitro evaluation of the antifungal activities of dihydropyrimidinones” (2008):
Converted amounts (≈) assume the structure as drawn. The source made the active and inactive calls. No cut-off for these calls is given here.

Key:
Assay type in all cases: functional
Trichoderma hamatum [1] = assay: Antifungal activity against Trichoderma hamatum assessed as radial growth at 7% after 48 hrs by poison food technique of Flack
How it was run: (§1)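 Poisoned-food method: acetone stock mixed into molten sterilized potato dextrose agar to final 0.5, 1, 3, 5 or 7%, poured into 90 mm plates. Plates were inoculated with a 9 mm mycelial disc from a 4-day-old pure culture and incubated at 25 ± 1 °C. Colony diameter (mm) was read every 24 h; mean of three replicates.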

Aspergillus niger [2] = assay: Antifungal activity against Aspergillus niger assessed as radial growth at 7% after 24 hrs by poison food technique of Flack
How it was run: (§2)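 Poisoned-food assay on potato dextrose agar. Compound stock in acetone was added to molten sterilized PDA to a final 0.5, 1, 3, 5 or 7%, then 20 mL was poured per 90 mm plate. Each plate was inoculated with a 9 mm mycelial disc from a 4-day-old pure culture and incubated at 25 ± 1 °C. Colony diameter (mm) was read every 24 h; mean of three replicates.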

Trichoderma koningii [3] = assay: Growth promotion of Trichoderma koningii assessed as radial growth at 0.5% after 24 hrs by poison food technique of Flack relative to control
Aspergillus niger [4] = assay: Growth promotion of Aspergillus niger assessed as radial growth at 1% after 72 hrs by poison food technique of Flack relative to control
How it was run: (§3)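 Growth increase in poisoned PDA plates (acetone stock, final 0.5 or 1%) against untreated control plates. Inoculum was a 9 mm mycelial disc from a 4-day-old culture, incubated at 25 ± 1 °C, with colony diameter read every 24 h. Where treated growth exceeded control, percentage increase over control was recorded; average of three replicates.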

Trichoderma koningii [5] = assay: Growth promotion of Trichoderma koningii assessed as radial growth at 1% after 24 hrs by poison food technique of Flack relative to control
Trichoderma hamatum [6] = assay: Antifungal activity against Trichoderma hamatum assessed as radial growth at 5% after 48 hrs by poison food technique of Flack relative to control
How it was run: (§4)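 Acetone stock added to molten sterilized PDA to final 0.5–7%, plated in 90 mm dishes with compound-free plates as control. Each plate was inoculated with a 9 mm disc from a 4-day-old culture, incubated at 25 ± 1 °C, and colony diameter measured at 24 h intervals. % inhibition = (control − treatment)/control × 100; three replicates averaged.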

Trichoderma koningii [7] = assay: Growth promotion of Trichoderma koningii assessed as radial growth at 1% after 48 hrs by poison food technique of Flack relative to control
Aspergillus niger [8] = assay: Antifungal activity against Aspergillus niger assessed as radial growth at 7% after 72 hrs by poison food technique of Flack; how it was run: as §2
Trichoderma koningii [9] = assay: Growth promotion of Trichoderma koningii assessed as radial growth at 1% after 72 hrs by poison food technique of Flack relative to control
Trichoderma koningii [10] = assay: Growth promotion of Trichoderma koningii assessed as radial growth at 0.5% after 48 hrs by poison food technique of Flack relative to control
Aspergillus niger [11] = assay: Antifungal activity against Aspergillus niger assessed as radial growth at 3% after 24 hrs by poison food technique of Flack relative to control
Trichoderma koningii [12] = assay: Antifungal activity against Trichoderma koningii assessed as radial growth at 0.5% after 72 hrs by poison food technique of Flack relative to control; how it was run: as §4
Trichoderma hamatum [13] = assay: Antifungal activity against Trichoderma hamatum
Trichoderma hamatum [14] = assay: Antifungal activity against Trichoderma hamatum assessed as radial growth at 0.5% after 24 hrs by poison food technique of Flack relative to control
Aspergillus niger [15] = assay: Growth promotion of Aspergillus niger assessed as radial growth at 0.5% after 72 hrs by poison food technique of Flack relative to control; how it was run: as §3
Aspergillus niger [16] = assay: Antifungal activity against Aspergillus niger assessed as radial growth at 7% after 48 hrs by poison food technique of Flack; how it was run: as §2
Aspergillus niger [17] = assay: Growth promotion of Aspergillus niger assessed as radial growth at 1% after 48 hrs by poison food technique of Flack relative to control; how it was run: as §3
Aspergillus niger [18] = assay: Growth promotion of Aspergillus niger assessed as radial growth at 0.5% after 48 hrs by poison food technique of Flack relative to control; how it was run: as §3
Aspergillus niger [19] = assay: Growth promotion of Aspergillus niger assessed as radial growth at 0.5% after 24 hrs by poison food technique of Flack relative to control; how it was run: as §3
Trichoderma koningii [20] = assay: Growth promotion of Trichoderma koningii assessed as radial growth at 0.5% after 72 hrs by poison food technique of Flack relative to control
Trichoderma koningii [21] = assay: Antifungal activity against Trichoderma koningii assessed as radial growth at 7% after 24 hrs by poison food technique of Flack; how it was run: as §1
Trichoderma hamatum [22] = assay: Growth promotion of Trichoderma hamatum assessed as radial growth at 1% after 24 hrs by poison food technique of Flack relative to control
Trichoderma koningii [23] = assay: Antifungal activity against Trichoderma koningii assessed as radial growth at 5% after 24 hrs by poison food technique of Flack; how it was run: as §1
Trichoderma hamatum [24] = assay: Growth promotion of Trichoderma hamatum assessed as radial growth at 0.5% after 24 hrs by poison food technique of Flack relative to control; how it was run: as §3
Aspergillus niger [25] = assay: Antifungal activity against Aspergillus niger assessed as radial growth at 3% after 24 hrs by poison food technique of Flack; how it was run: as §2
Trichoderma hamatum [26] = assay: Growth promotion of Trichoderma hamatum assessed as radial growth at 0.5% after 48 hrs by poison food technique of Flack relative to control
Trichoderma hamatum [27] = assay: Growth promotion of Trichoderma hamatum assessed as radial growth at 1% after 48 hrs by poison food technique of Flack relative to control
Aspergillus niger [28] = assay: Antifungal activity against Aspergillus niger assessed as radial growth at 5% after 24 hrs by poison food technique of Flack; how it was run: as §2
Trichoderma hamatum [29] = assay: Antifungal activity against Trichoderma hamatum assessed as radial growth at 5% after 24 hrs by poison food technique of Flack; how it was run: as §1
Trichoderma hamatum [30] = assay: Antifungal activity against Trichoderma hamatum assessed as radial growth at 5% after 48 hrs by poison food technique of Flack; how it was run: as §1
Aspergillus niger [31] = assay: Antifungal activity against Aspergillus niger assessed as radial growth at 5% after 48 hrs by poison food technique of Flack; how it was run: as §2
Trichoderma hamatum [32] = assay: Growth promotion of Trichoderma hamatum assessed as radial growth at 0.5% after 72 hrs by poison food technique of Flack relative to control
Trichoderma hamatum [33] = assay: Antifungal activity against Trichoderma hamatum assessed as radial growth at 7% after 72 hrs by poison food technique of Flack; how it was run: as §1
Trichoderma koningii [34] = assay: Antifungal activity against Trichoderma koningii assessed as radial growth at 7% after 48 hrs by poison food technique of Flack; how it was run: as §1
Trichoderma koningii [35] = assay: Antifungal activity against Trichoderma koningii assessed as radial growth at 5% after 48 hrs by poison food technique of Flack; how it was run: as §1
Trichoderma koningii [36] = assay: Antifungal activity against Trichoderma koningii assessed as radial growth at 3% after 24 hrs by poison food technique of Flack; how it was run: as §1
Aspergillus niger [37] = assay: Growth promotion of Aspergillus niger assessed as radial growth at 1% after 24 hrs by poison food technique of Flack relative to control; how it was run: as §3

SMILES | MIC (Trichoderma hamatum [13]) | Activity (Trichoderma hamatum [1]) | Activity (Aspergillus niger [2]) | Activity (Trichoderma koningii [3]) | Activity (Aspergillus niger [4]) | inhibition (INH) (Trichoderma hamatum [6]) | Activity (Trichoderma koningii [7]) | Activity (Aspergillus niger [8]) | Activity (Trichoderma koningii [10]) | inhibition (INH) (Aspergillus niger [11]) | inhibition (INH) (Trichoderma koningii [12]) | inhibition (INH) (Trichoderma hamatum [14]) | Activity (Aspergillus niger [15]) | Activity (Aspergillus niger [16]) | Activity (Aspergillus niger [17]) | Activity (Aspergillus niger [18]) | Activity (Aspergillus niger [19]) | Activity (Trichoderma koningii [20]) | Activity (Trichoderma koningii [21]) | Activity (Trichoderma koningii [23]) | further results
CCOC(=O)C1=C(C)NC(=O)NC1c1ccc(N(C)C)cc1 (stereo not drawn) | 0.025 µg/mL (≈ 0.0824 µM) | – | Active | – | – | 93.38% | – | Active | – | 100% | 45.53% | 0% | – | Active | – | – | – | – | Active | Active | Activity (Trichoderma hamatum [22]): 3.15%; Activity (Trichoderma hamatum [24]): 8.97%; Activity (Aspergillus niger [25]): Active; Activity (Trichoderma hamatum [26]): 3.3%; Activity (Trichoderma hamatum [27]): 1.5%; Activity (Aspergillus niger [28]): Active
CCOC(=O)C1=C(C)NC(=O)NC1c1ccccc1 (stereo not drawn) | 0.025 µg/mL (≈ 0.096 µM) | Active | Active | – | 7.76% | 96.89% | – | – | – | 69.44% | 1.59% | 11.32% | 27.63% | – | 13.37% | 64.39% | 19.44% | – | Active | Active | Activity (Trichoderma hamatum [33]): Active; Activity (Trichoderma hamatum [29]): Active; Activity (Trichoderma koningii [34]): Active; Activity (Trichoderma koningii [35]): Active; Activity (Trichoderma koningii [36]): Active

Further lines, with some results ahead:

MIC (Trichoderma hamatum [13]) | SMILES | Activity (Trichoderma hamatum [1]) | Activity (Aspergillus niger [2]) | Activity (Trichoderma koningii [3]) | Activity (Aspergillus niger [4]) | inhibition (INH) (Trichoderma hamatum [6]) | Activity (Trichoderma koningii [7]) | Activity (Aspergillus niger [8]) | Activity (Trichoderma koningii [10]) | inhibition (INH) (Aspergillus niger [11]) | inhibition (INH) (Trichoderma koningii [12]) | inhibition (INH) (Trichoderma hamatum [14]) | Activity (Aspergillus niger [15]) | Activity (Aspergillus niger [16]) | Activity (Aspergillus niger [17]) | Activity (Aspergillus niger [18]) | Activity (Aspergillus niger [19]) | Activity (Trichoderma koningii [20]) | Activity (Trichoderma koningii [21]) | Activity (Trichoderma koningii [23]) | further results
0.025 µg/mL (≈ 0.0905 µM) | CCOC(=O)C1=C(C)NC(=S)NC1c1ccccc1 (stereo not drawn) | Active | Active | 36.06% | 75.75% | 93% | 3.92% | Active | 16.26% | 33.33% | 0% | 17.13% | 106.06% | Active | 50% | 96.9% | 133% | 2.97% | – | – | Activity (Trichoderma koningii [5]): 26.94%; Activity (Trichoderma koningii [9]): 2.97%
0.025 µg/mL (≈ 0.0783 µM) | CCOC(=O)C1=C(C)NC(=S)NC1c1ccc(N(C)C)cc1 (stereo not drawn) | Active | Active | 15.38% | 92.07% | 100% | 18.21% | Active | 18.75% | 30% | 0% | 8.92% | 100% | Active | 86.6% | 103.2% | 60% | 2.7% | Active | – | Activity (Trichoderma koningii [9]): 1.35%; Activity (Trichoderma hamatum [29]): Active; Activity (Trichoderma hamatum [30]): Active; Activity (Aspergillus niger [31]): Active; Activity (Aspergillus niger [28]): Active
0.025 µg/mL (≈ 0.0855 µM) | CCOC(=O)C1=C(C)NC(=S)NC1c1ccccc1O (stereo not drawn) | Active | – | 19.71% | 104.34% | 100% | 113.53% | – | 53.12% | 54.95% | 0% | 26.41% | 93.61% | – | 94.34% | 129.68% | 90.09% | 1.25% | Active | Active | Activity (Trichoderma hamatum [29]): Active; Activity (Trichoderma hamatum [30]): Active; Activity (Trichoderma hamatum [32]): 0.42%
0.025 µg/mL (≈ 0.0905 µM) | CCOC(=O)C1=C(C)NC(=O)NC1c1ccccc1O (stereo not drawn) | Active | Active | 6.49% | – | 94.23% | – | – | 11.97% | 37.6% | 0% | 0% | – | Active | – | – | 3.2% | 6.37% | Active | – | Activity (Trichoderma koningii [5]): 5.79%; Activity (Aspergillus niger [37]): 7.4%; Activity (Trichoderma hamatum [24]): 5.68%; Activity (Trichoderma hamatum [26]): 19.53%; Activity (Trichoderma hamatum [32]): 4.07%; Activity (Trichoderma koningii [34]): Active
